Measurements: ChEMBL document CHEMBL1139620, “Synthesis of a small library of diketopiperazines as potential inhibitors of calpain” (Bioorg Med Chem Lett, 2005)
One block for each compound: values may come before it. Where a SMILES comes first, the peptide text is derived from it. [ ]: non-standard residue; d: D form. The star is where a group is joined. ξ: configuration not given here. ξF = NC(Cc1ccccc1)C(=O)O; Cbz = O=C(OCc1ccccc1)*

Tests used:
[1] = target: T1, Calpain-1 catalytic subunit (Homo sapiens) (UniProt P07384); assay: Percent inhibition of human calpain 1 at 650 uM; Inhibition within […]
T1 sequence (whole entry): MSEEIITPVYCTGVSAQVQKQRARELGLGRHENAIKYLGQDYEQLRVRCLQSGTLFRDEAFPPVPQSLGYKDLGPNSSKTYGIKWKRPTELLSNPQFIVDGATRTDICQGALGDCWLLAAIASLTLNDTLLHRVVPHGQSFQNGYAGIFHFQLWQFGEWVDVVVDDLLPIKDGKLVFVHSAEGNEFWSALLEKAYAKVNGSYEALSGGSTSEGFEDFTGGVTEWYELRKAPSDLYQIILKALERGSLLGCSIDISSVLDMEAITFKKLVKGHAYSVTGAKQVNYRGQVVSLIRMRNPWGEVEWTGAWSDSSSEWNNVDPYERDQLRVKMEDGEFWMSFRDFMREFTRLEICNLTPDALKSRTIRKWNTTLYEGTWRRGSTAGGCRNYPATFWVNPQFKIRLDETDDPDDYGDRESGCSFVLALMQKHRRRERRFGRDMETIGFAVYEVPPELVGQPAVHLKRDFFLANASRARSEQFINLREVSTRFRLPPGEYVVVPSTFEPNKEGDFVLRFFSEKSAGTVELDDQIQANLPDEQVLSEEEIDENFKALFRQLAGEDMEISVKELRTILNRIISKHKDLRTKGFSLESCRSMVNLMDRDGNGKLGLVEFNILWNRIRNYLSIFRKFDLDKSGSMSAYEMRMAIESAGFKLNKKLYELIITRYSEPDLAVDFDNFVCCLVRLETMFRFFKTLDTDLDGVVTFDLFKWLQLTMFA
Outline: (§1)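 Recombinant human calpain I expressed in baculovirus, continuous fluorescence assay with Suc-Leu-Tyr-AMC (8 mM stock) in Tris 50 mM pH 7.3, EDTA 0.5 mM, βME 10 mM. Started with CaCl2 (40 mM stock). Ex 380/em 460 nm, linear for at least 2 min. Percent inhibition is the drop in initial rate against DMSO-only controls at the highest concentration tested. Values are within 10%.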

[2] = target: T1, Calpain-1 catalytic subunit (Homo sapiens); assay: Percent inhibition of human calpain 1 at 120 uM; Inhibition within […]; outline: as §1
[3] = target: T1, Calpain-1 catalytic subunit (Homo sapiens); assay: Percent inhibition of human calpain 1 at 110 uM; Inhibition within […]; outline: as §1
[4] = target: T1, Calpain-1 catalytic subunit (Homo sapiens); assay: Percent inhibition of human calpain 1 at 360 uM; Inhibition within […]; outline: as §1
[5] = Concentration required for inhibition of calpain
Outline: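 Calpain I (recombinant human, baculovirus-expressed) was hydrolysing Suc-Leu-Tyr-AMC in Tris 50 mM pH 7.3 with EDTA 0.5 mM and βME 10 mM, activated by CaCl2 (40 mM stock). Fluorescence was followed continuously at ex 380/em 460 nm. The value is the concentration giving a 50% decrease in initial hydrolysis rate relative to DMSO controls.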

[6] = target: T1, Calpain-1 catalytic subunit (Homo sapiens); assay: Percent inhibition of recombinant human calpain 1 at highest concentration of 150 uM; Inhibition values are within […]; outline: as §1
[7] = target: T1, Calpain-1 catalytic subunit (Homo sapiens); assay: Percent inhibition of human calpain 1 at 580 uM; Inhibition within […]; outline: as §1
[8] = target: T1, Calpain-1 catalytic subunit (Homo sapiens); assay: Percent inhibition of human calpain 1 at 300 uM; Inhibition within […]; outline: as §1
[9] = target: T1, Calpain-1 catalytic subunit (Homo sapiens); assay: Percent inhibition of human calpain 1 at 350 uM; Inhibition within […]; outline: as §1
[10] = target: T1, Calpain-1 catalytic subunit (Homo sapiens); assay: Percent inhibition of human calpain 1 at 97 uM; Inhibition within […]; outline: as §1
[11] = target: T1, Calpain-1 catalytic subunit (Homo sapiens); assay: Percent inhibition of human calpain 1 at 190 uM; Inhibition within […]; outline: as §1
[12] = target: T1, Calpain-1 catalytic subunit (Homo sapiens); assay: Percent inhibition of human calpain 1 at 500 uM; Inhibition within […]; outline: as §1
[13] = target: T1, Calpain-1 catalytic subunit (Homo sapiens); assay: Percent inhibition of human calpain 1 at 210 uM; Inhibition within […]; outline: as §1
[14] = target: T1, Calpain-1 catalytic subunit (Homo sapiens); assay: Percent inhibition of human calpain 1 at 130 uM; Inhibition within […]; outline: as §1
[15] = target: T1, Calpain-1 catalytic subunit (Homo sapiens); assay: Percent inhibition of human calpain 1 at 160 uM; Inhibition within […]; outline: as §1
[16] = target: T1, Calpain-1 catalytic subunit (Homo sapiens); assay: Percent inhibition of human calpain 1 at 680 uM; Inhibition within […]; outline: as §1
[17] = Binding affinity for rat erythrocyte calpain
[18] = target: T1, Calpain-1 catalytic subunit (Homo sapiens); assay: Percent inhibition of human calpain 1 at 180 uM; Inhibition within […]; outline: as §1
[19] = target: T1, Calpain-1 catalytic subunit (Homo sapiens); assay: Percent inhibition of human calpain 1 at highest 200 uM; Inhibition within […]; outline: as §1
[20] = target: T1, Calpain-1 catalytic subunit (Homo sapiens); assay: Percent inhibition of human calpain 1 at 550 uM; Inhibition within […]; outline: as §1
[21] = target: T1, Calpain-1 catalytic subunit (Homo sapiens); assay: Percent inhibition of human calpain 1 at 610 uM; Inhibition within […]; outline: as §1
[22] = target: T1, Calpain-1 catalytic subunit (Homo sapiens); assay: Percent inhibition of human calpain 1 at 90 uM; Inhibition within […]; outline: as §1
[23] = target: T1, Calpain-1 catalytic subunit (Homo sapiens); assay: Percent inhibition of human calpain 1 at 100 uM; Inhibition within […]; outline: as §1
[24] = target: T1, Calpain-1 catalytic subunit (Homo sapiens); assay: Percent inhibition of human calpain 1 at 170 uM; Inhibition within […]; outline: as §1
[25] = target: T1, Calpain-1 catalytic subunit (Homo sapiens); assay: Percent inhibition of human calpain 1 at 280 uM; Inhibition within […]; outline: as §1
[26] = target: T1, Calpain-1 catalytic subunit (Homo sapiens); assay: Percent inhibition of human calpain 1 at 920 uM; Inhibition within […]; outline: as §1

Compound: O=C1N[C@@H](Cc2ccc(O)cc2)C(=O)N[C@H]1COCc1ccccc1
inhibition [2]: 0%

Compound: CC(C)C[C@@H]1NC(=O)[C@H](COCc2ccccc2)NC1=O
inhibition [3]: 0%

Compound: CN1C(=O)[C@H](Cc2ccc(O)cc2)N(C)C(=O)[C@@H]1Cc1ccccc1
inhibition [4]: 0%

Compound: COc1c([C@@H](O)CC(C)C)ccc2c1C(=O)OCc1cc(C)cc(O)c1O2 [PENICILLIDE]
IC50 [5]: 7.1 µM

Compound: O=C1N[C@@H](Cc2c[nH]c3ccccc23)C(=O)N[C@H]1Cc1ccc(O)cc1
inhibition [6]: 0%

Compound: Cc1ccc(S(=O)(=O)/N=C(/N)NCCC[C@@H]2NC(=O)[C@H](Cc3ccccc3)NC2=O)cc1
inhibition [9]: 0%

Compound: O=C1N[C@@H](Cc2ccc(OCc3ccccc3)cc2)C(=O)N[C@H]1Cc1ccc(OCc2ccccc2)cc1
inhibition [10]: 50%

Compound: C[C@H](O)[C@@H]1NC(=O)[C@H](Cc2ccccc2)NC1=O
inhibition [11]: 30%

Compound: O=C1N[C@@H](Cc2ccc(O)cc2)C(=O)N[C@H]1Cc1ccc(O)cc1
inhibition [12]: 0%

Compound: COC(=O)C[C@H]1NC(=O)[C@H](Cc2ccc(O)cc2)NC1=O
inhibition [13]: 0%

Compound: CC(C)C[C@@H]1NC(=O)[C@H](Cc2ccccc2)NC1=O
inhibition [14]: 0%

Compound: COC(=O)C[C@@H]1NC(=O)[C@H](Cc2ccccc2)NC1=O
inhibition [15]: 13%

Compound: CN1C(=O)[C@H](Cc2ccc(O)cc2)N(C)C(=O)[C@@H]1Cc1ccc(O)cc1
inhibition [16]: 0%
IC50 [5]: 0.8 µM

Compound: CC(C)[C@H](NC(=O)OCc1ccccc1)C(=O)NC(C=O)Cc1ccccc1 (stereo partly drawn) (Cbz-Val-[ξF]-aldehyde)
Ki [17]: 0.01 µM

Compound: O=C1N[C@@H](Cc2ccccc2)C(=O)N[C@H]1COCc1ccccc1
inhibition [8]: 0%

Compound: CC(C)[C@@H]1NC(=O)[C@H](Cc2ccc(OCc3ccccc3)cc2)NC1=O
inhibition [19]: 0%

Compound: O=C1N[C@@H](Cc2c[nH]c3ccccc23)C(=O)N[C@H]1COCc1ccccc1
inhibition [19]: 0%

Compound: O=C1N[C@@H](Cc2c[nH]c3ccccc23)C(=O)N[C@H]1Cc1ccccc1
inhibition [23]: 0%

Compound: Cc1ccc(S(=O)(=O)/N=C(/N)NCCC[C@@H]2NC(=O)[C@H](Cc3ccc(O)cc3)NC2=O)cc1
inhibition [24]: 0%

Compound: O=C1N[C@@H](Cc2ccccc2)C(=O)N[C@H]1Cc1ccccc1
inhibition [25]: 0%

Compound: O=C1N[C@@H](Cc2c[nH]c3ccccc23)C(=O)N[C@H]1Cc1c[nH]c2ccccc12
inhibition [18]: 0%

Compound: CC(C)C[C@@H]1NC(=O)[C@H](Cc2c[nH]c3ccccc23)NC1=O
inhibition [26]: 0%

The remaining lines, values ahead:

inhibition [1]: 50%
Compound: O=C1N[C@@H](Cc2ccc(OCc3ccccc3)cc2)C(=O)N[C@H]1Cc1ccccc1

inhibition [7]: 0%
Compound: C[C@H](O)[C@@H]1NC(=O)[C@H](Cc2ccc(O)cc2)NC1=O

inhibition [8]: 0%
Compound: CN1C(=O)[C@H](Cc2ccccc2)N(C)C(=O)[C@@H]1Cc1ccccc1

inhibition [2]: 0%
Compound: COC(=O)C[C@@H]1NC(=O)[C@H](Cc2ccc(OCc3ccccc3)cc2)NC1=O

inhibition [18]: 0%
Compound: O=C1N[C@@H](Cc2ccc(O)cc2)C(=O)N[C@H]1Cc1ccccc1

inhibition [9]: 50%
Compound: CN1C(=O)[C@H](Cc2ccc(OCc3ccccc3)cc2)N(C)C(=O)[C@@H]1Cc1ccc(OCc2ccccc2)cc1

inhibition [11]: 0%
Compound: CC(C)C[C@@H]1NC(=O)[C@H](Cc2ccc(O)cc2)NC1=O

inhibition [20]: 0%
IC50 [5]: 1.3 µM
Compound: CC(C)c1ncc(Cc2ccccc2)nc1O

inhibition [21]: 25%
Compound: COC(=O)C[C@H]1NC(=O)[C@H](Cc2ccccc2)NC1=O

inhibition [22]: 25%
Compound: COC(=O)C[C@@H]1NC(=O)[C@H](Cc2ccc(O)cc2)NC1=O

inhibition [6]: 0%
Compound: COC(=O)C[C@@H]1NC(=O)[C@H](COCc2ccccc2)NC1=O

IC50 [5]: 0.4 µM
Compound: O=C(O)/C(S)=C/c1ccc(I)cc1
